Screening results deposited in PubChem BioAssay by several laboratories.
A selection: hits, their analogues and other compounds. The true share with any hit is near 2.9%.
Calb FLC – affects C. albicans growth with fluconazole; C. albicans CaCi-2 (fluconazole-resistant clinical isolate) + fluconazole, Alamar Blue growth, 48 h; growth inhibition, % (test concentration not listed); actives 0.57% (n = 300,000);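 active means growth inhibition above about 58% in most replicates, limit read from the data, passing the limit was not always enough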;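 further: all wells also contain fluconazole at 8 µg/ml as a sub-toxic cotreatment; 0% = median of DMSO wells and 100% = median of geldanamycin control wells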
MC4R barr agon – agonists of human melanocortin 4 receptor (MC4R) beta-arrestin; P32245; U2OS MC4R beta-arrestin complementation, luminescence; percent of melanotan II response, DMSO zero; activation, % at 8.9 µM; actives 0.98% (n = 360,000);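 active means activation above a per-plate cutoff, the mean activation of sample wells on that plate plus 3 SD, cut at about 8% in these data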
Target sequence (P32245 whole entry, looked up): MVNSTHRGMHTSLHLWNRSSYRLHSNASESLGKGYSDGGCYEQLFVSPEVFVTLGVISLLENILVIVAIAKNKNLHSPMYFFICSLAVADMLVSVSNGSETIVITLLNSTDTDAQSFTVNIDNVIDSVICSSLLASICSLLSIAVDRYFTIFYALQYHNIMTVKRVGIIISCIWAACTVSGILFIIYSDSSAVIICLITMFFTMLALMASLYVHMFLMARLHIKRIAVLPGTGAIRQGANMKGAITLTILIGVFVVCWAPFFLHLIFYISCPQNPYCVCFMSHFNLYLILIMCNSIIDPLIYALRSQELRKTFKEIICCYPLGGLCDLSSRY
MC4R antagonist – antagonists of human melanocortin 4 receptor (MC4R); P32245; MC4R-expressing cells, MTII-stimulated cAMP, LANCE TR-FRET; inhibition, % at 6.5 µM; actives 0.48% (n = 360,000);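 active means inhibition above its plate's cutoff, the mean of tested wells on that plate plus 3 SD, cut at about 29% in these data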;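 further: 0% = Melanotan II alone and 100% = Melanotan II plus saturating MCL0020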
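Test system: U2OS cells stably expressing human melanocortin 4 receptor (MC4R); also added: Melanotan II challenge; compound: 6.5 µM single dose; timing: 30-min compound preincubation, 1-h Melanotan II challenge, 1-h detection, room temperature; signal: Eu-cAMP/anti-cAMP TR-FRET, emission 671 nm; repeats: one well per compound, no replicates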
GalR3 antagonist – human GalR3 antagonism. AID 651719. actives 0.44% (n = 360,000). inhibition, % at 3 µM. O60755. HEK293 GalR3-CNG cAMP membrane potential fluorescence; galR3 body fused to GalR1 C-terminus;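 active means inhibition above the screen-wide average plus 3 SD, cut at about 13% in these data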;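 further: forskolin and galanin both at EC90 stimulate the cells; cAMP rise reported by CNG channel membrane potential dye signal; 0% = forskolin plus galanin with DMSO and 100% = forskolin alone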
H9c2 TAG inh – reduces triacylglycerol accumulation in H9c2 cells; Nile Red lipid (TAG) fluorescence; cells loaded with 200 µM oleic acid; inhibition, % at 12.5 µM; actives 0.66% (n = 230,000); AID 651582;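 active means pattern-corrected inhibition of lipid staining of at least 50% with the nuclear-stain viability signal not falling by more than 50%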;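 further: 0% = DMSO wells and 100% = triacsin C control wells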
Efflux pump mplx – inhibitors of Candida antifungal efflux pumps expressed in yeast; S. cerevisiae Candida pump triplex, Nile Red efflux; AID 485275; inhibition, % at 10 µM; actives 0.44% (n = 330,000);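 active means plate passing quality check with inhibition over a set limit, or well fluorescence over plate mean plus 4 SD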;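 further: Nile Red retained in pooled yeast measured as flow cytometry median fluorescence; 0% = buffer negative control and 100% = Enniatin B positive control; higher means more Nile Red kept so more efflux inhibition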
* hit, by the source's call; x = not tested or not shown.

SMILES | Calb FLC | MC4R barr agon | MC4R antagonist | GalR3 antagonist | H9c2 TAG inh | Efflux pump mplx
COCCNC(=O)C(c1ccc(C)o1)N(CCOC)C(=O)Cn1nnc2ccccc21 (configuration not stated) | 81.6* | -0.1 | 12.2 | -1.8 | -8.2 | -0.1
CN1CC[C@@H]2CN(S(=O)(=O)c3ccccc3)[C@H](c3ccccc3Br)C[C@@H]21 | x | x | x | -7.2 | x | x
CC(C)CCN1C(=O)c2ccc(C(=O)Nc3c[nH]c(=O)[nH]c3=O)cc2C1=O | -6.2 | -0.1 | -5.3 | -1.6 | 8.8 | 0.3
COc1ccccc1-c1cc(C(=O)Nc2ccccc2SC)no1 | -0.8 | 8.7* | -8.3 | -4.8 | x | -0.1
CCOc1ccc(/C=C/C(=O)Nc2ccccc2C(F)(F)F)cc1 | 4.6 | 8.8* | 7.1 | -4.0 | x | -0.5
O=C(CCNC(=O)c1ccc(Br)cc1)Nc1nccs1 | 111.7* | -1.0 | 8.5 | -2.1 | -1.6 | 0.2
CCOC(=O)N1CCN(Cc2ccccc2Cl)CC1 | x | -0.8 | 11.2 | -0.3 | x | 0.1
CC(OC(=O)c1oc2ccccc2c1COc1ccccc1)C(N)=O (configuration not stated) | 109.2* | -1.5 | 9.2 | -6.9 | 15.7 | 0.0
CN(C)CCOC(=O)c1sc2ccccc2c1Cl | 110.4* | -2.6 | 20.7 | -10.4 | 4.7 | 0.1
CCOc1ccc(C(=O)C(CCC(CN(C)C)C(=O)c2ccc(OCC)cc2)CN(C)C)cc1 (configuration not stated) | -19.5 | 9.5* | 2.9 | 10.4 | 81.2 | x
CCc1nc2c(OCCC3CCCCC3)cccn2c1N(C)C(=O)c1ccc(C)cc1 | x | -0.2 | 13.6 | -7.2 | 2.1 | x
CCCCNC(=O)c1ccc(Cc2cn(C)c3ccccc23)nc1 | x | -0.5 | 1.4 | -5.2 | 8.2 | x
COC(=O)[C@@H]1CCCN1Cc1nc(Cc2ccccc2F)no1 | 92.1* | -3.0 | -3.5 | -4.6 | -1.2 | 0.2
CN1CCN(c2ccc(Cl)cc2NC(=O)c2cc(=O)[nH]c3ccccc23)CC1 | x | -2.6 | -4.3 | -4.5 | 18.6 | -0.3
Cc1ccc(S(=O)(=O)N2CCCc3nc(-c4ccc(F)cc4)ccc32)cc1 | x | x | x | -8.4 | x | x
COc1ccc(O)c(/C=N/NC(=O)c2ccc(CSc3nc(C)cc(C)n3)cc2)c1 | 118.8* | 0.0 | -11.8 | 3.5 | 22.7 | -0.1
C#CCOCCOCCOCCNc1nc(N2CCN(C(=O)CCCCCCCCCCNC(=O)Cn3cc(C[C@@H](C)O)nn3)CC2)nc(N2CCN(C(=O)CCCCCCCCCCNC(=O)[C@H](CCCN=C(N)N)n3cc(C[C@@H](C)CC)nn3)CC2)n1 | 35.5 | -2.0 | 42.2* | x | -50.2 | 0.3
Nc1ccc(S(=O)(=O)NN=Cc2ccccc2[N+](=O)[O-])cc1 | x | 0.0 | 2.2 | -0.5 | -5.1 | x
C=CCn1c(SCC(C)=O)nc2scc(-c3ccc(C)o3)c2c1=O | -1.6 | 8.3* | 0.2 | -8.5 | 11.3 | 0.1
Cc1ccc(C)c(N2CCN(C(=O)CCCOc3cc(=O)n(C)c4ccccc34)CC2)c1 | 15.5 | 11.7* | 4.2 | -4.8 | 34.6 | 0.1
Cc1cn([C@H]2C[C@H](O)[C@@H](/C=C/C(=O)NCc3ccco3)O2)c(=O)[nH]c1=O | x | x | x | -7.0 | x | x
Cc1nn(C)cc1C(C(=O)NC1CCCCC1)N(Cc1ccccc1Cl)C(=O)c1cnccn1 (configuration not stated) | 78.3* | -0.2 | 3.4 | -6.0 | -19.7 | -0.1
C[C@@H]1CN(c2ccc(N3CCNC[C@@H]3C)cc2C#N)C[C@H](C)O1 | x | x | x | -4.4 | x | x
CON/C=C(\C=Nc1ccc(Cl)cc1Cl)c1ncc(C(F)(F)F)cc1Cl | 93.8* | 2.6 | -2.3 | -4.4 | -23.9 | -0.1
Oc1ccc2ccccc2c1/C=N/Nc1nnc(-c2ncc[nH]2)c2ccccc12 | 108.3* | 1.6 | -38.3 | -5.5 | -15.1 | 0.0
